Assay results reported in ChEMBL document CHEMBL1156478, “Loss of huntingtin function complemented by small molecules acting as repressor element 1/neuron restrictive silencer element silencer modulators” (J Biol Chem, 2007).
Activity calls are given as the source filed them. The calls are words filed in the database; no cut-off is given here.

Columns and labels:
[1] = (§1) […] of REST/NRSF-coupled repression of luciferase tagged rat RE1/NRSE BDNF promoter activity expressed in ST14A cells assessed as increase in luciferase activity; type: cell-based
In short: (§2)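 Stable ST14A clone carrying RE1/NRSE(BDNF)-firefly luciferase, selected for DN:REST responsiveness; cells in 96 wells exposed after adhesion to compounds (DMSO, 10 mM stock) in triplicate, 72 h; luciferin added, luminescence expressed as RLU per µg protein (BCA), relative to untreated; EC50 from dose–response.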

ST14A [2] = assay: […] of REST/NRSF-coupled repression of luciferase tagged rat RE1/NRSE BDNF promoter activity expressed in ST14A cells at 75 nM assessed as increase in luciferase activity; type: cell-based; in short: as §2
ST14A [3] = assay: Increase in BDNF mRNA expression in rat ST14A cells expressing RE1/NRSE BDNF promoter after 72 hrs by RT-PCR relative to control; type: functional, cell-based
In short: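 Cells treated 72 h; total RNA (1 µg) reverse transcribed, three independent reactions per RNA stock, triplicate SYBR Green real-time PCR with 25 ng cDNA, 0.2 µM primers; BDNF cycling 95 °C 10 min then 40 × (95 °C 10 s, 56 °C 10 s, 72 °C 20 s), melt-curve check; normalized to β-actin, fold over untreated; three independent experiments.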

ST14A [4] = assay: Increase in BDNF protein expression in rat ST14A cells expressing RE1/NRSE BDNF promoter after 72 hrs by ELISA relative to control; type: functional, cell-based
In short: (§3)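 BDNF protein after 72 h compound exposure: lysis in Tris-HCl pH 7.5, 150 mM NaCl, 1% Triton X-100, 10% glycerol, EDTA/EGTA, protease inhibitors; homogenized, sonicated, centrifuged 15 min at 4 °C; supernatant assayed by BDNF immunoassay, normalized to BCA total protein; fold over untreated cells.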

ST14A [5] = assay: Increase in RE1/NRSE promoter regulated synapsin I mRNA expression in rat ST14A cells at 200 nM after 72 hrs by RT-PCR relative to control; type: functional, cell-based
In short: (§4)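 72 h exposure; SYBR Green real-time PCR for synapsin I and M4: 95 °C 3 min, then 40 × (95 °C 30 s, 58 °C 30 s, 72 °C 30 s), melt curve 55–94 °C; normalized to β-actin, fold over untreated; triplicate reactions.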

ST14A [6] = assay: Increase in RE1/NRSE promoter regulated muscarinic M4 receptor mRNA expression in rat ST14A cells at 200 nM after 72 hrs by RT-PCR relative to control; type: functional, cell-based; in short: as §4
ST14A [7] = assay: Increase in REST/NRSF mRNA expression in rat ST14A cells after 72 hrs by RT-PCR relative to control; type: functional, cell-based
In short: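 REST/NRSF transcript by SYBR Green real-time PCR after 72 h exposure: 95 °C 3 min, then 45 × (95 °C 30 s, 60 °C 30 s, 72 °C 30 s), melt curve 55–94 °C; normalized to β-actin, fold over untreated; triplicate reactions.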

ST14A [8] = assay: Increase in E2F1 mRNA expression in rat ST14A cells after 72 hrs by RT-PCR relative to control; type: functional, cell-based
In short: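 E2F1 SYBR Green real-time PCR after 72 h exposure: 95 °C 10 min, then 40 × (95 °C 15 s, 60 °C 1 min), fluorescence read at 60 °C, melt curve 55–94 °C; normalized to β-actin, fold over untreated cells; triplicate reactions.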

[9] = Increase in BDNF protein expression in […]/HdhQ11 cells expressing homozygous mutant huntingtin gene at 50 nM after 72 hrs by ELISA relative to control; type: functional; in short: as §3
neural = assay: Increase in BDNF protein expression in neural cells overexpressing huntingtin mutant gene after 72 hrs by ELISA relative to control; type: functional, cell-based; in short: as §3
STHdhQ11/HdhQ11 [10] = assay: Effect on REST/NRSF translocation in mouse STHdhQ11/HdhQ11 cells expressing homozygous mutant huntingtin gene
ST14A [11] = assay: as §1; type: cell-based; in short: as §2
[12] = Increase in BDNF protein expression in […]/HdhQ11 cells expressing homozygous mutant huntingtin gene at 200 nM after 72 hrs by ELISA relative to control; type: functional; in short: as §3
ST14A [13] = assay: […] of REST/NRSF-coupled repression of luciferase tagged rat RE1/NRSE BDNF promoter activity expressed in ST14A cells at 25 nM assessed as increase in luciferase activity; type: cell-based; conditions: TDE = time-dependent effect
[14] = Increase in cell viability of stress-exposed […]/HdhQ11 cells expressing homozygous mutant huntingtin gene at 50 nM after 48 hrs by MTT assay; type: functional
In short: (§5)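 Cells plated at 80,000/well in triplicate, 24 h at 33 °C, washed, switched to serum-deprived medium at 37 °C as stress, with or without compound; MTT read 48 h after treatment, formazan at 560 nm after 1 h at 37 °C; three independent experiments.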

STHdhQ11/HdhQ11 [15] = assay: Increase in cell viability of stress-exposed […]/HdhQ11 cells expressing homozygous mutant huntingtin gene at 25 nM after 48 hrs by MTT assay; type: functional, cell-based; in short: as §5
Mus musculus = species on record: Mus musculus; assay: Effect on cell proliferation of stress-exposed mouse STHdhQ11/HdhQ11 cells expressing homozygous mutant huntingtin gene assessed as BrdUrd incorporation
ST14A [16] = assay: Induction of REST/NRSF-coupled repression of luciferase tagged rat RE1/NRSE BDNF promoter activity expressed in ST14A cells at 10 nM assessed as increase in luciferase activity; type: cell-based
In short: (§6)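 ST14A rat neural cells stably carrying RE1/NRSE(BDNF)-luciferase reporter (DiaNRSE-Luc8 clone), grown in DMEM/10% heat-inactivated FBS at 33 °C, 5% CO2. Compounds from 10 mM DMSO stocks added to cells plated the day before; 72 h exposure in 96-well format, triplicate. Firefly luciferase read after luciferin, expressed as RLU per µg protein (BCA) relative to untreated cells.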

ST14A [17] = assay: Induction of REST/NRSF-coupled repression of luciferase tagged rat RE1/NRSE BDNF promoter activity expressed in ST14A cells at 5 nM assessed as increase in luciferase activity; type: cell-based; in short: as §6

## Cc1nc2ncccn2c1-c1csc(Nc2ccc(N(C)C)cc2)n1
[1]
  EC50: 20 nM
ST14A [2]
  Activity: Active
ST14A [3]
  Activity: Dose-dependent effect
ST14A [4]
  Activity: Dose-dependent effect
ST14A [5]
  Activity: Active
ST14A [6]
  Activity: Active
ST14A [7]
  Activity: inactive
ST14A [8]
  Activity: inactive
[9]
  fold change (FC): 1.6
neural
  Activity: Active
STHdhQ11/HdhQ11 [10]
  Activity: inactive

## COc1ccc(Nc2nc(-c3c(C)nc4cc(C)ccn34)cs2)cc1
[1]
  EC50: 12 nM
ST14A [11]
  Activity: Dose-dependent effect
[12]
  fold change (FC): 2
ST14A [13]
  Activity: tde
ST14A [2]
  Activity: Active
ST14A [3]
  Activity: Dose-dependent effect
ST14A [4]
  Activity: Dose-dependent effect
ST14A [5]
  Activity: Active
ST14A [6]
  Activity: Active
ST14A [7]
  Activity: inactive
ST14A [8]
  Activity: inactive
neural
  Activity: Active
STHdhQ11/HdhQ11 [10]
  Activity: inactive

## CC(/C=C/C(=O)NO)=C\[C@@H](C)C(=O)c1ccc(N(C)C)cc1
ST14A [11]
  Activity: Dose-dependent effect
ST14A [2]
  Activity: Active

## Cc1ccn2c(-c3csc(Nc4ccc(N(C)C)cc4)n3)c(C)nc2c1
[1]
  EC50: 20 nM
[12]
  fold change (FC): 2
ST14A [2]
  Activity: Active
ST14A [3]
  Activity: Dose-dependent effect
ST14A [4]
  Activity: Dose-dependent effect
ST14A [5]
  Activity: Active
ST14A [6]
  Activity: Active
ST14A [7]
  Activity: inactive
ST14A [8]
  Activity: inactive
neural
  Activity: Active
[14]
  Activity: 17%
STHdhQ11/HdhQ11 [15]
  Activity: Active
STHdhQ11/HdhQ11 [10]
  Activity: inactive
Mus musculus
  Activity: inactive

## O=C(CCCCCCC(=O)Nc1ccccc1)NO
ST14A [7]
  Activity: Active
ST14A [8]
  Activity: Active

## CN[C@@H]1C[C@H]2O[C@@](C)([C@@H]1OC)n1c3ccccc3c3c4c(c5c6ccccc6n2c5c31)C(=O)NC4
ST14A [16]
  Activity: inactive

## O=C(O)CC[N+](=O)[O-]
ST14A [17]
  Activity: inactive
ST14A [16]
  Activity: inactive
